# Laboratory results from ChEMBL document CHEMBL3259770, “Structure-activity relationship studies of the tricyclic indoline resistance-modifying agent” (J Med Chem, 2014).
# Experiments:
# Staphylococcus aureus [1] = test: Antibacterial activity against methicillin-resistant Staphylococcus aureus ATCC BAA-44 after overnight incubation by broth microdilution assay in presence of 4 ug/ml amoxicillin and 2 ug/ml clavulanic acid; type: functional
# How it was run: (§1)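 Resensitization screen: compound from a 5 mg/mL DMSO stock, 2-fold serially diluted in MHB from 32 μg/mL final. Antibiotic was held at its CLSI-susceptible level: amoxicillin/clavulanic acid 4/2 μg/mL, cefazolin 8 μg/mL, meropenem 4 μg/mL. Final MRSA inoculum OD600 0.001, overnight at 37 °C with shaking. MRC was the concentration giving no visible overnight growth.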
# Staphylococcus aureus [2] = test: Antibacterial activity against methicillin-resistant Staphylococcus aureus ATCC BAA-44 after overnight incubation by broth microdilution assay in presence of 8 ug/ml cefazolin; type: functional; how it was run: as §1
# Staphylococcus aureus [3] = test: Antibacterial activity against methicillin-resistant Staphylococcus aureus ATCC 33592 after overnight incubation by broth microdilution assay in presence of 4 ug/ml meropenem; type: functional; how it was run: as §1
# [4] = Cytotoxicity against human HeLa cells after 24 hrs by CellTiter-Glo assay; type: cell-based
# How it was run: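 HeLa cells seeded at 20 000 cells/well in DMEM with 10% FCS and 1% penicillin/streptomycin, grown 16 h at 37 °C, 5% CO2. Medium renewed, then compound added in DMSO to final 0.5–32 μg/mL, triplicate series. After 24 h at 37 °C, plates equilibrated to room temperature and viability read by CellTiter-Glo luminescence.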
# Staphylococcus aureus [5] = test: Antibacterial activity against methicillin-resistant Staphylococcus aureus ATCC BAA-44 after 18 hrs by broth microdilution assay; type: functional; settings: ATCC BAA-44, 18 h
# How it was run: (§2)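 Day culture (OD600 0.15–0.4) diluted to OD600 0.002, then 2-fold on plating for a final inoculum of OD600 0.001. Plates were incubated at 37 °C with shaking for 18 h before reading growth.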
# Staphylococcus aureus [6] = test: Antibacterial activity against methicillin-resistant Staphylococcus aureus ATCC 33592 after 18 hrs by broth microdilution assay; type: functional; settings: ATCC 33592, 18 h; how it was run: as §2
# Staphylococcus aureus [7] = test: Antibacterial activity against methicillin-sensitive Staphylococcus aureus ATCC 25923 after 18 hrs by broth microdilution assay; type: functional; settings: ATCC 25923, 18 h
# How it was run: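 CLSI broth microdilution in Mueller–Hinton broth. Day culture (OD600 0.15–0.4) diluted to OD600 0.002, then 2-fold on addition to wells, giving a final inoculum of OD600 0.001.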
# Staphylococcus aureus [8] = test: Antibacterial activity against methicillin-resistant Staphylococcus aureus ATCC BAA-44 after 18 hrs by checkerboard test in presence of amoxicillin/clavulanic acid; type: functional
# How it was run: (§3)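 Checkerboard synergy test in MHB, plates in duplicate. Compound was 2-fold diluted across the rows (8 to 0.016 μg/mL). […] Final inoculum OD600 0.001, 37 °C with shaking, 18 h. FICI was taken as FICA + FICB, each the MIC in combination over the MIC alone.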
# Staphylococcus aureus [9] = test: Antibacterial activity against methicillin-resistant Staphylococcus aureus ATCC BAA-44 after 18 hrs by checkerboard test in presence of cefazolin; type: functional; how it was run: as §3
# Staphylococcus aureus [10] = test: Antibacterial activity against methicillin-resistant Staphylococcus aureus ATCC 33592 after 18 hrs by checkerboard test in presence of meropenem; type: functional; how it was run: as §3
# [11] = Hemolytic activity in human RBC at 64 ug/ml after 1 hr relative to control; type: ADME, cell-based, Erythrocyte; settings: red blood cells, read-out: Activity
# How it was run: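 Freshly drawn heparinized human blood centrifuged; RBCs washed three times in D-PBS and diluted to 1% of original pellet volume. Compound in DMSO added to final 64, 16 and 4 μg/mL. Incubated at 37 °C for 1 h with shaking, then centrifuged; supernatant hemoglobin read at 415 nm. Percent hemolysis taken against 1% Triton X-100 (100%) with DMSO as negative control. Triplicate; run within 3 h of the draw.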
# [12] = Ratio of hemolytic activity in human RBC to antibacterial activity against methicillin-resistant Staphylococcus aureus ATCC BAA-44 in presence of 4 ug/ml amoxicillin and 2 ug/ml clavulanic acid
# [13] = Ratio of hemolytic activity in human RBC to antibacterial activity against methicillin-resistant Staphylococcus aureus ATCC BAA-44 in presence of 8 ug/ml cefazolin
# [14] = Ratio of hemolytic activity in human RBC to antibacterial activity against methicillin-resistant Staphylococcus aureus ATCC 33592 in presence of 4 ug/ml meropenem
structure (smiles),measurement,setting,value
C=C1CCC[C@@H]2Nc3c(F)cc(Br)cc3[C@]12CCNS(=O)(=O)c1ccc(Br)cc1,MRC,Staphylococcus aureus [1],1 µg/mL
same,MRC,Staphylococcus aureus [2],1 µg/mL
same,MRC,Staphylococcus aureus [3],1 µg/mL
same,GI50 at 24 h,[4],22 µg/mL
same,MIC,Staphylococcus aureus [5],> 64 µg/mL
same,MIC,Staphylococcus aureus [6],> 64 µg/mL
same,MIC,Staphylococcus aureus [7],> 64 µg/mL
same,fractional inhibitory concentration index (FICI),Staphylococcus aureus [8],0.0315
same,fractional inhibitory concentration index (FICI),Staphylococcus aureus [9],0.0156
same,fractional inhibitory concentration index (FICI),Staphylococcus aureus [10],0.0315
same,"hemolysis at 1 h, 64 ug/ml",[11],< 2%
same,Ratio,[12],64
same,Ratio,[13],64
same,Ratio,[14],64
